Key:
[1] = Cytotoxicity against human HuH7 cells; assay type: cell-based, Huh-7
Outline: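 Replicon-bearing Huh-7 cells were grown with compound at 1 μM to 1 mM at a constant final 1% solvent. CC50 = concentration inhibiting cell growth by 50%. Mean of at least three independent experiments ± SD.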

Hepatitis C virus [2] = assay: Antiviral activity against HCV Con 1 by subgenomic replicon assay; assay type: functional, organism-based, Hepacivirus hominis; details: Con1
Outline: (§1)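 Huh-7 cells carrying a stably replicating subgenomic HCV replicon were grown with compound at 1 μM to 1 mM, final solvent 1%; solvent-only cells served as control. Remaining replication read as luminescence. EC50 = concentration reducing luminescence by 50%; SI = CC50/EC50. Mean of at least three independent experiments ± SD.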

[3] = Inhibition of HCV NS3 helicase; set-up: species or system Hepacivirus hominis
Outline: (§2)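 Fluorescence unwinding assay with purified NS3 helicase domains. Genotype 1a was expressed in baculovirus-infected insect cells; genotypes 1b and 3a were cloned from patient blood by RT-PCR, purity 95% by SDS–PAGE. Reactions used 10 nM dsDNA substrate, 20 nM enzyme and 125 nM capture strand. Inhibitor (1–300 μM) was preincubated with enzyme and substrate 15 min at room temperature without ATP. Reactions were started with 1.5 mM ATP and run 60 min at 30 °C, read every 2 min. Activity = initial velocity; inhibition relative to no-inhibitor control. Mean of at least three experiments ± SD.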

[4] = Selectivity index, ratio of CC50 for human HuH7 cells to EC50 for; set-up: species or system Huh-7; outline: as §1
Hepatitis C virus [5] = assay: Inhibition of HCV genotype 1B NS3 helicase; set-up: species or system Hepatitis C virus subtype 1b; outline: as §2
[6] = Inhibition of HCV genotype 1a NS3 helicase; set-up: species or system Hepatitis C virus subtype 1a; outline: as §2
[7] = Inhibition of HCV genotype 3a NS3 helicase; set-up: species or system Hepatitis C virus subtype 3a; outline: as §2

With O=c1c(Br)cc(CN2CCOCC2)cc(Br)c1O the CC50 [1] was 227 µM, the EC50 (Hepatitis C virus [2]) was 176 µM and the IC50 [3] was 17.6 µM. The “Ratio CC50/EC50” value [4] was 1.3.

In the case of O=c1c(Br)cccc(Br)c1O, the CC50 [1] is reported as 92.7 µM, the EC50 (Hepatitis C virus [2]) is reported as 89.8 µM and the IC50 [3] is reported as > 150 µM. The “Ratio CC50/EC50” value [4] was 1.

In the case of [N-]=[N+]=N[C@]1(CO)O[C@@H](n2ccc(N)nc2=O)[C@H](O)[C@@H]1O [4'-AZIDOCYTIDINE], the CC50 [1] is reported as > 100 µM and the EC50 (Hepatitis C virus [2]) is reported as 10.5 µM.

In the case of O=c1c(CN2CCCCC2)cc(CN2CCCCC2)cc(CN2CCCCC2)c1O, the CC50 [1] is reported as > 500 µM, the EC50 (Hepatitis C virus [2]) is reported as 137 µM and the IC50 [3] is reported as 26.5 µM. The “Ratio CC50/EC50” value [4] was >3.6.

In the case of O=c1c(CN2CCC(O)CC2)cc(CN2CCC(O)CC2)cc(CN2CCC(O)CC2)c1O, the CC50 [1] is reported as > 250 µM, the EC50 (Hepatitis C virus [2]) is reported as > 250 µM and the IC50 [3] is reported as 22.7 µM.

CC1CCN(Cc2cc(CN3CCC(C)CC3)c(O)c(=O)c(CN3CCC(C)CC3)c2)CC1 showed a CC50 [1] of 556 µM, an EC50 (Hepatitis C virus [2]) of 32 µM and an IC50 [3] of 10.5 µM. For the same compound, the “Ratio CC50/EC50” value [4] was 17.4.

In the case of NC(=O)c1ncn([C@@H]2O[C@H](CO)[C@@H](O)[C@H]2O)n1 [RIBAVIRIN], the CC50 [1] is reported as 178 µM, the EC50 (Hepatitis C virus [2]) is reported as 120 µM and the “Ratio CC50/EC50” value [4] is reported as 1.5.

In the case of O=c1c(Cl)cccc(Cl)c1O, the CC50 [1] is reported as 254 µM, the EC50 (Hepatitis C virus [2]) is reported as 334 µM and the IC50 [3] is reported as > 150 µM. For the same compound, the “Ratio CC50/EC50” value [4] was 0.8.

In the case of O=c1ccccc(Br)c1O, the CC50 [1] is reported as 85.2 µM, the EC50 (Hepatitis C virus [2]) is reported as 121 µM and the IC50 [3] is reported as > 150 µM. The “Ratio CC50/EC50” value [4] was 0.7.

For CC1CCCN(Cc2cc(CN3CCCC(C)C3)c(O)c(=O)c(CN3CCCC(C)C3)c2)C1 (centres undefined), the CC50 [1] was 348 µM, the EC50 (Hepatitis C virus [2]) was 35.6 µM and the IC50 [3] was 17.8 µM. The “Ratio CC50/EC50” value [4] was 9.8.

With CN1CCN(Cc2cc(CN3CCN(C)CC3)c(O)c(=O)c(CN3CCN(C)CC3)c2)CC1 the IC50 (Hepatitis C virus [5]) was 3.5 µM, the IC50 [6] was 3.4 µM and the CC50 [1] was > 1000 µM. It also gave an EC50 (Hepatitis C virus [2]) of 46.9 µM, an IC50 [7] of 4.5 µM and an IC50 [3] of 3.4 µM. The “Ratio CC50/EC50” value [4] was >21.3.

In the case of O=c1c(CN2CCCC2)cc(CN2CCCC2)cc(CN2CCCC2)c1O, the CC50 [1] is reported as > 500 µM, the EC50 (Hepatitis C virus [2]) is reported as > 500 µM and the IC50 [3] is reported as 184 µM.

For O=c1c(CN2CCC(N3CCCC3)CC2)cc(CN2CCC(N3CCCC3)CC2)cc(CN2CCC(N3CCCC3)CC2)c1O, the CC50 [1] was > 200 µM, the EC50 (Hepatitis C virus [2]) was > 200 µM and the IC50 [3] was 7 µM.

Source: ChEMBL document CHEMBL1250429, “Studies on the anti-hepatitis C virus activity of newly synthesized tropolone derivatives: identification of NS3 helicase inhibitors that specifically inhibit subgenomic HCV replication” (Bioorg Med Chem, 2010)
